MrgX1 antag = antagonists of human MrgX1 receptor, primary screen, HEK293 cells, Fluo-4 calcium flux; Mas-related G-protein coupled receptor member X1 (Homo sapiens), Q96LB2; BAM8-22 antagonism; active compounds read low; B-score at 10 µM; hit rate 1.3% among 310,000;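 active = calcium-response B-score plate-corrected more than 3 library SD below zero, starting fluorescence within 5 deviations, no agonist response on first addition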;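 also: peak minus trough fluorescence over baseline after final BAM8-22 challenge near maximal dose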
Target sequence (Q96LB2 whole entry, looked up): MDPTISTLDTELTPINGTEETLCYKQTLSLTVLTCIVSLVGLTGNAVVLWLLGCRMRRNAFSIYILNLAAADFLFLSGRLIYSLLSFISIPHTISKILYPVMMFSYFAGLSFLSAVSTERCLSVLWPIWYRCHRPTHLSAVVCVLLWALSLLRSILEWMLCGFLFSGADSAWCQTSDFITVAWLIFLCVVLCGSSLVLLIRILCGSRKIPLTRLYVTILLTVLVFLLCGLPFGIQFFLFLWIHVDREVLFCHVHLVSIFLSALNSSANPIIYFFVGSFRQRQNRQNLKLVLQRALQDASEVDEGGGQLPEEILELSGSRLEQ
MrgX1 ag = agonists of human MrgX1 receptor, primary screen, HEK293 cells, Fluo-4 calcium flux; B-score at 10 µM; Fluo-4 calcium fluorescence, agonist mode; active compounds read high; hit rate 0.44% among 310,000; Mas-related G-protein coupled receptor member X1 (Homo sapiens), Q96LB2;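 active = calcium response B-score plate-corrected fluorescence ratio at least 3 library SD, with starting fluorescence B-score inside 5 SD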
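Test system: HEK293 cells stably expressing human MrgX1 receptor; amount: 15,000 cells per well; doses: compound delivered in addition one of three; times: overnight plating before 1 h dye loading; detection: Fluo-4 NW calcium-flux fluorescence, kinetic read; read-out basis: B-scored fluorescence response ratio; controls: positive and negative controls per plate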
MrgX1 PAM = positive allosteric modulators of MrgX1, primary screen, HEK293 cells, Fluo-4 calcium flux | Mas-related G-protein coupled receptor member X1 (Homo sapiens), Q96LB2 | FDSS; active compounds read high | B-score at 10 µM | hit rate 0.63% among 310,000 | AID 588675, 2011;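 active = plate-corrected calcium response at least 3 library SD above typical, normal starting fluorescence, not activating the receptor alone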;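 also: compound read alongside a low EC10 to EC30 dose of BAM8-22 agonist; peak minus trough fluorescence over baseline measured at the second addition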
RGS4 inh = RGS4 inhibitors, primary screen, cell-based, HEK293 M3R inducible RGS4, calcium flux; Regulator of G-protein signaling 4 (Homo sapiens), P49798; Fluo-4 calcium flux; active compounds read high; triggered by carbachol at its EC20; B-score at 10 µM; hit rate 0.45% among 310,000; AID 463165, 2010;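 active = B-score, a plate-corrected calcium signal, over three deviations above library mean, with baseline fluorescence within five deviations of library mean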;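 also: RGS4 expression induced by doxycycline in cells with stable M3 receptor; B-score is computed from the integrated fluorescence ratio over baseline after carbachol; higher B-score means a larger calcium signal and so more RGS4 inhibition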
Target sequence (P49798 whole entry, looked up): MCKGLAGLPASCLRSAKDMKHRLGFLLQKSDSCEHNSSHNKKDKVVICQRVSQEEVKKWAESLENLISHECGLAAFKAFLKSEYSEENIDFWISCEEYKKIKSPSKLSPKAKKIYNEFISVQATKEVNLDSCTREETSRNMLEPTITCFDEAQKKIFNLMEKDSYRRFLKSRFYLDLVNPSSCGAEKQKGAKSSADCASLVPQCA
RGS4 act = RGS4 potentiators or activators, primary screen, cell-based, HEK293 M3R inducible RGS4, calcium flux. carbachol calcium flux Fluo4; active compounds read low. AID 463111, 2010. hit rate 0.92% among 310,000. B-score at 10 µM;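 active = B-score of the integrated calcium signal more than 4 SD below the library mean, with starting fluorescence not abnormally high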;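 also: negative B-score means reduced calcium response which marks RGS4 activation or potentiation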
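System: HEK293 FlpIn-TREx cells, stable M3R, doxycycline-inducible RGS4. Timing: overnight RGS4 induction, 30 min dye load 37 °C, 20 min compound RT. Also added: carbachol, ECmax concentration. Measured by: Fluo4 fluorescence kinetic imaging of calcium. Evaluation: integrated calcium ratio converted to B score.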
MrgX1 antag conf = MrgX1 receptor antagonists, duplicate retest, confirmation, HEK293 cells, Fluo-4 calcium flux | BAM8-22 calcium flux; active compounds read low | AID 602420, 2012 | shares compounds with MrgX1 antag | remaining BAM8-22 calcium response % of control (active compounds read low), % at 10 µM | hit rate 19% among 2,300;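 active = remaining agonist calcium response no higher than 100% minus 3 SD of agonist-only control wells, with starting fluorescence near control levels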;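 also: agonist BAM8-22 given at a near maximal EC90 to ECmax level; peak minus minimum fluorescence divided by baseline after agonist addition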
HEK293 Ca flux = nonspecific calcium signal in parental HEK293, confirmation, counter-screen for MrgX1 antagonist project, parental HEK293 cells, Fluo-4 calcium flux. shares compounds with MrgX1 antag. Fluo-4 calcium fluorescence, FDSS. fluorescence ratio F(max-min)/F0 at 10 µM. hit rate 2% among 4,000. AID 624111, 2012;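 active = duplicate-averaged calcium fluorescence ratio at least three times the standard deviation of buffer wells, a nonspecific response in parental cells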
HEK293 Ca counter = calcium response in parental HEK293 cells, primary screen, counter-screen for MrgX1 allosteric activator project, cell-based, Fluo-4 calcium flux, duplicate; fluorescence ratio F(max-min)/F0 at 10 µM; hit rate 0.4% among 4,000; shares compounds with MrgX1 antag; Fluo-4 fluorescence ratio; active compounds read high;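 active = calcium fluorescence ratio, averaged over duplicates, at least 3 SD of the buffer-well ratio, meaning a nonspecific response in receptor-free cells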;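 also: untransfected parental HEK293 lacking MrgX1 used as counterscreen for MrgX1 allosteric activators; fluorescence change taken during the second addition on a kinetic imager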
HEK293 Ca cntr2 = calcium response in parental HEK293 cells, primary screen, counter-screen for MrgX1 agonist project, cell-based, Fluo-4 calcium flux, duplicate, agonist mode; shares compounds with MrgX1 antag; fluorescence ratio F(max-min)/F0 at 10 µM; Fluo-4 calcium fluorescence (FDSS); active compounds read high; hit rate 8.7% among 4,000;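 active = calcium fluorescence ratio at least three times the spread of buffer wells, meaning a non-specific response in parental cells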
Active calls of the source: *; i = inactive; / = not tested or not shown. An excerpt weighted towards active compounds, which were near 3.5% of everything screened.

SMILES	MrgX1 antag	MrgX1 ag	MrgX1 PAM	RGS4 inh	RGS4 act	MrgX1 antag conf	HEK293 Ca flux	HEK293 Ca counter	HEK293 Ca cntr2
COc1cc(/C=N/NC(=O)CNC(=O)c2ccc3c(c2)OCCO3)ccc1O	i	i	i	i	i	/	/	/	/
CCOC(=O)c1cc2c(ccn2C)n1CC(=O)N(Cc1ccccc1)c1ccccc1	i	i	i	i	i	/	/	/	/
COC(=O)COc1cccc2c(=O)n(CC(=O)N3CCCc4ccccc43)ccc12	-8.9*	i	i	i	i	i	i	i	i
O=C(COc1ccccc1C(=O)c1cnn(-c2ccccc2)c1)Nc1ccc2ccccc2c1	i	i	i	i	i	/	/	/	/
CCNC(=S)N/N=C(\C)c1ccc(N2CCOCC2)cc1	i	i	i	i	i	/	/	/	/
Cc1cc(C)c(C(N)=O)c(NC(=O)Nc2ccccc2Cl)n1	-4.6*	i	i	i	i	i	i	i	i
COC(=O)[C@@H]1C[C@@]2(Br)c3ccccc3N(S(=O)(=O)c3ccccc3)[C@H]2N1C(=O)OC	-6*	i	i	i	i	i	i	i	61*
Cc1nn(C)cc1CNC(=O)COc1ccc(Cl)cc1Cl	i	i	i	i	i	/	/	/	/
Cn1nccc1C(=O)N1CCc2c([nH]c3ccccc23)C1c1ccc(F)cc1 (centres undefined)	-7.3*	i	i	i	i	i	i	i	i
O=C(Nc1ccccc1C(=O)Nc1ccc(Cl)cc1)c1cccnc1	i	i	i	i	i	/	/	/	/
CCCOC(=O)c1c(NC(=O)CCCn2nc([N+](=O)[O-])c(Cl)c2C)sc(C(=O)OC)c1C	i	i	i	i	i	/	/	/	/
COc1ccccc1C(=O)NNC(=O)c1ccc(F)cc1	i	i	i	i	i	/	/	/	/
COC(=O)c1ccc(CN2CCC(CO)(Cc3cccc(OC)c3)CC2)cc1	i	i	i	i	i	/	/	/	/
Oc1ccc(-c2csc(-c3cccnc3)n2)cc1O	i	i	i	i	i	/	/	/	/
Cc1cc2cc(C)c3nnc(SCc4ccccn4)n3c2cc1C	i	i	i	i	i	/	/	/	/
CCC(C(=O)Nc1c2c(nn1C(C)(C)C)CS(=O)(=O)C2)c1ccccc1 (centres undefined)	-8.1*	i	i	i	i	i	i	i	i
O=C(CSc1ncn[nH]1)N1CCN(S(=O)(=O)c2ccc(Cl)cc2)CC1	i	i	i	i	i	/	/	/	/
CCCn1c(N)nc2ccccc21	-5.5*	i	i	i	i	i	i	i	i
CC(=O)NCCc1nc2cc(NC(=O)c3ccc(Cl)cc3)ccc2n1C	i	i	i	i	i	/	/	/	/
CC(/C=C1\SC(=S)N(NS(=O)(=O)c2ccc(C)cc2)C1=O)=C\c1ccccc1	-14*	i	i	i	-7.3*	i	i	i	47*
Cc1nc2cc(C(=O)NCc3ccc4c(c3)OCO4)ccc2n1-c1ccc(Br)cc1	-4.8*	i	i	i	i	i	i	i	i
Cc1ccc(NC(=S)Nc2ccc(Cl)c(Cl)c2)c(OC(F)F)c1	i	i	i	i	i	/	/	/	/
COc1ccc(CNc2n[nH]c(NCc3ccc(OC)c(OC)c3)n2)cc1OC	i	i	i	i	i	/	/	/	/
Cc1c(C(=O)Nc2ccc3c(c2)CCC3)cccc1[N+](=O)[O-]	i	i	i	i	i	/	/	/	/
O=C(Nc1ccc(Cl)cc1)c1cc2c(cc1O)[nH]c1ccccc12	-4.9*	i	i	i	i	54%*	i	i	i
SMILES	MrgX1 antag	MrgX1 ag	MrgX1 PAM	RGS4 inh	RGS4 act	MrgX1 antag conf	HEK293 Ca flux	HEK293 Ca counter	HEK293 Ca cntr2
CCOC(=O)C1=C(Nc2ccc(Br)cc2)CC(C)(O)C(C(=O)OCC)C1c1ccccc1 (centres undefined)	i	i	i	i	i	/	/	/	/
COc1ccc(NC(=O)CC2C(=O)N(c3ccc(Cl)cc3)C(=S)N2NC(=O)c2cccc(F)c2)cc1 (centres undefined)	i	i	i	i	i	/	/	/	/
Cc1cc(=O)[nH]c(SCCOc2ccc(OC(C)C)cc2)n1	-6.7*	i	i	i	i	i	i	i	i
Cc1ccc2[nH]cc(CCNC(=O)c3ccco3)c2c1	i	i	i	i	i	/	/	/	/
CCN(CC)CCOC(=O)C1(c2ccc(OC)c(OC)c2)CCCC1	i	i	i	i	i	/	/	/	/
CCc1ccc(/C=N/NC(=O)c2cc(C)on2)s1	i	i	i	i	i	/	/	/	/
CN1C(=O)N(C)C2C1N(CN1CCCCC1)C(=O)N2CN1CCCCC1 (centres undefined)	-4.9*	i	i	i	i	84%*	i	i	i
O=C(CSc1nc2scc(-c3ccccc3)c2c(=O)[nH]1)N1CCOCC1	-9.1*	i	i	i	i	i	i	i	i
O=C(CNC(=O)c1ccccc1)NCC(=O)OCC(=O)c1ccc(F)cc1	-4.8*	i	i	i	i	i	i	i	i
Cc1ccc(S(=O)(=O)N2CCCC2CNC(=O)C(=O)NCc2ccccn2)cc1 (centres undefined)	-7.1*	i	i	i	i	i	i	i	i
O=C(c1ccc(-c2ccccc2)cc1)C1CCCN(Cc2ccncc2)C1 (centres undefined)	i	i	i	i	i	/	/	/	/
CCOC(=O)C1CCCN(C(=O)CCc2ccccc2)C1 (centres undefined)	-6.1*	i	i	i	i	i	i	i	i
O=C(Nc1ccc(Cl)c(Cl)c1)Nc1ccccc1NS(=O)(=O)c1cccs1	-7.3*	i	i	i	i	74%*	i	i	i
